Laboratory results published in ChEMBL document CHEMBL1772965, “Analogues and derivatives of oncrasin-1, a novel inhibitor of the C-terminal domain of RNA polymerase II and their antitumor activities” (J Med Chem, 2011).

Columns and labels:
[1] = Stability of compound at pH 7.4; assay type: physicochemical; settings: buffer
[2] = Stability of compound at pH 4; assay type: physicochemical; settings: buffer
[3] = Cytotoxicity against human T29 cells assessed as cell viability after 3 days by sulforhodamine B assay; assay type: cell-based; settings: T29, 72 h
In short: (§1)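 Monolayer cultures were grown in RPMI-1640 or DMEM with 10% heat-inactivated fetal calf serum and penicillin/streptomycin, at 37°C and 5% CO2. Cells were exposed for 3 days to compound from 10−4.5 M (31.6 μM) down to 10−8 M (10 nM), with 1% DMSO as the control. Viability was read by sulforhodamine B. IC50 was the dose halving surviving cells versus control, run in quadruplicate and repeated at least three times.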

[4] = Stability of compound at pH 9; assay type: physicochemical; settings: buffer
[5] = Cytotoxicity against mutant K-ras-transformed human T29Kt1 cells assessed as cell viability after 3 days by sulforhodamine B assay; assay type: functional, cell-based; settings: T29Kt1, 72 h; in short: as §1
NCI-H460 = test: Cytotoxicity against human H460 cells assessed as cell viability after 3 days by sulforhodamine B assay; assay type: functional, cell-based; settings: NCI-H460, 72 h; in short: as §1
[6] = Stability of compound at pH 6; assay type: physicochemical; settings: buffer
[7] = Stability of compound at pH 2; assay type: physicochemical; settings: buffer

SMILES	Stability [1]	Stability [2]	IC50 [3]	Stability [4]	IC50 [5]	IC50 (NCI-H460)	Stability [6]	Stability [7]
Cn1cc(CO)c2cc(F)ccc21	Stable	Stable	> 31.6 µM	Stable	13.8 µM	16.9 µM	Stable	Unstable
COC(=O)c1cn(Cc2ccc(Br)cc2)c2ccccc12	–	–	5 µM	–	6.3 µM	5 µM	–	–
CC(=O)OCc1cn(Cc2ccc(Cl)cc2)c2ccccc12	–	–	> 31.6 µM	–	0.063 µM	0.039 µM	–	–
O=Cc1cn(Cc2cccc(Cl)c2)c2ccc(F)cc12	Stable	–	> 31.6 µM	–	1.5 µM	0.37 µM	–	Stable
c1ccc(Cn2ccc3ccccc32)cc1	–	–	> 31.6 µM	–	> 31.6 µM	> 31.6 µM	–	–
Cc1ccc(Cn2cc(C=O)c3ccccc32)cc1	Stable	–	> 31.6 µM	–	3.98 µM	0.063 µM	–	Stable
O=Cc1cn(Cc2ccc([N+](=O)[O-])cc2)c2ccccc12	Stable	–	> 31.6 µM	–	10 µM	0.5 µM	–	Stable
O=C(O)c1cn(Cc2ccc(Cl)cc2)c2ccccc12	–	–	> 31.6 µM	–	> 31.6 µM	> 31.6 µM	–	–
Cc1cccc(Cn2cc(C=O)c3ccccc32)c1	Stable	–	> 31.6 µM	–	6.3 µM	0.039 µM	–	Stable
O=Cc1cn(Cc2cccc(Cl)c2)c2ccccc12	Stable	–	> 31.6 µM	–	0.37 µM	0.037 µM	–	Stable
Brc1cccc(Cn2cc(Cc3cn(Cc4cccc(Br)c4)c4ccccc34)c3ccccc32)c1	–	–	> 31.6 µM	–	> 31.6 µM	> 31.6 µM	–	–
CC(C)Cn1cc(C=O)c2ccccc21	Stable	–	> 31.6 µM	–	> 31.6 µM	1.99 µM	–	Stable
O=Cc1cn(Cc2ccc(Cl)cc2)c2ccc(F)cc12	Stable	–	> 31.6 µM	–	9.09 µM	0.29 µM	–	Stable
O=Cc1cn(Cc2cccc(F)c2)c2ccccc12	Stable	–	> 31.6 µM	–	2.63 µM	0.031 µM	–	Stable
Clc1cccc(Cn2cc(Cc3cn(Cc4cccc(Cl)c4)c4ccccc34)c3ccccc32)c1	–	–	> 31.6 µM	–	> 31.6 µM	> 31.6 µM	–	–
O=Cc1cn(Cc2ccc(Cl)cc2Cl)c2ccccc12	Stable	–	> 31.6 µM	–	1.58 µM	0.1 µM	–	Stable
OCc1cc2cc(F)ccc2n1Cc1ccc(Cl)cc1	–	–	17.4 µM	–	15.1 µM	11.5 µM	–	–
COCc1cn(Cc2ccc(Cl)cc2)c2ccccc12	–	–	> 31.6 µM	–	7.94 µM	1.99 µM	–	–
O=C(NC1CCCCC1)OCc1cn(Cc2ccc(Cl)cc2)c2ccccc12	–	–	> 31.6 µM	–	0.2 µM	0.02 µM	–	–
O=Cc1cn(Cc2cccc(C(F)(F)F)c2)c2ccccc12	Stable	–	> 31.6 µM	–	1.78 µM	0.14 µM	–	Stable
CC(=O)c1cn(Cc2cccc(Cl)c2)c2ccccc12	–	–	> 31.6 µM	–	> 31.6 µM	> 31.6 µM	–	–
O=Cc1cn(Cc2ccccc2F)c2ccccc12	Stable	–	> 31.6 µM	–	0.31 µM	0.1 µM	–	Stable
O=Cc1cn(Cc2ccccc2)c2ccccc12	Stable	–	> 31.6 µM	–	5 µM	0.045 µM	–	Stable

SMILES	Stability [1]	Stability [2]	IC50 [3]	Stability [4]	IC50 [5]	IC50 (NCI-H460)	Stability [6]	Stability [7]
CC(=O)c1cn(Cc2ccccc2)c2ccccc12	–	–	> 31.6 µM	–	> 31.6 µM	10 µM	–	–
O=Cc1cn(Cc2ccc(Cl)cc2)c2ccc(Cl)cc12	Stable	–	> 31.6 µM	–	10 µM	0.4 µM	–	Stable
OCCCc1cn(Cc2ccccc2)c2ccccc12	–	–	> 31.6 µM	–	> 31.6 µM	> 31.6 µM	–	–
O=Cc1cn(Cc2cccc(Br)c2)c2ccccc12	Stable	–	> 31.6 µM	–	1.58 µM	0.039 µM	–	Stable
N#Cc1cn(Cc2cccc(Cl)c2)c2ccccc12	–	–	> 31.6 µM	–	> 31.6 µM	> 31.6 µM	–	–
O=C(O)c1cn(Cc2ccccc2)c2ccccc12	–	–	> 31.6 µM	–	> 31.6 µM	> 31.6 µM	–	–
CC(O)c1cn(Cc2ccc(Cl)cc2)c2ccccc12 (stereo unspecified)	–	–	> 31.5 µM	–	19.9 µM	25.1 µM	–	–
OCCc1cn(Cc2ccc(Cl)cc2)c2ccccc12	–	–	> 31.6 µM	–	> 31.6 µM	> 31.6 µM	–	–
COC(=O)CNCc1cn(Cc2ccc(Cl)cc2)c2ccccc12	–	–	31.6 µM	–	5.01 µM	0.1 µM	–	–
O=Cc1cn(CCCOc2ccc(Cl)cc2)c2ccccc12	Stable	–	> 31.6 µM	–	4.89 µM	0.045 µM	–	Stable
O=Cc1cn(Cc2ccc(Cl)cc2)c2cc(F)ccc12	Stable	–	> 31.6 µM	–	9.19 µM	0.12 µM	–	Stable
O=Cc1cn(Cc2ccc(Br)cc2)c2ccccc12	Stable	–	> 31.6 µM	–	0.25 µM	0.031 µM	–	Stable
Cc1cn(Cc2ccc(Cl)cc2)c2ccccc12	–	–	> 31.6 µM	–	> 31.6 µM	> 31.6 µM	–	–
COC(=O)c1cn(Cc2ccc(Cl)cc2)c2ccccc12	–	–	17.7 µM	–	25.1 µM	31.6 µM	–	–
O=CC1C(=O)N(Cc2ccc(Cl)cc2)c2cc(Cl)ccc21 (stereo unspecified)	Stable	–	18.6 µM	–	18.2 µM	18.2 µM	–	Stable
CC(=O)c1cn(Cc2ccc(Cl)cc2)c2ccccc12	–	–	> 31.6 µM	–	> 31.6 µM	> 31.6 µM	–	–
O=Cc1cn(Cc2ccc(Cl)cc2)c2ccccc12	Stable	–	> 31.6 µM	–	2.51 µM	0.25 µM	–	Stable
O=Cc1cn(Cc2ccc(Cl)cc2)c2cc(Br)ccc12	Stable	–	21 µM	–	32 µM	0.09 µM	–	Stable
O=Cc1cn(Cc2cccc([N+](=O)[O-])c2)c2ccccc12	Stable	–	> 31.6 µM	–	0.5 µM	0.039 µM	–	Stable
O=Cc1cn(Cc2ccc(Br)c(Br)c2)c2ccccc12	Stable	–	> 31.6 µM	–	0.63 µM	0.063 µM	–	Stable
CC(=O)c1cn(Cc2ccccc2Cl)c2ccccc12	–	–	> 31.6 µM	–	> 31.6 µM	> 31.6 µM	–	–
O=Cc1cn(Cc2ccc(C(F)(F)F)cc2)c2ccccc12	Stable	–	> 31.6 µM	–	> 31.6 µM	1.58 µM	–	Stable
